According to ChEMBL document CHEMBL4680102, “Design, Synthesis, and Biological Activity of Substrate Competitive SMYD2 Inhibitors” (J Med Chem, 2016):
≈ marks a conversion by molar mass, not a printed value. Calls of active or inactive are those of the source. The rule behind the calls is not given here.

Legend:
[1] = Distribution coefficient, logD of compound; format: physicochemical; conditions: octanol/water
[2] = Solubility of compound in 0.1 M phosphate buffer at pH 7.4 at 25 degC after 24 hrs; format: physicochemical
Outline: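 Solid sample shaken 24 h in 0.1 M phosphate buffer, pH 7.4, 25 °C.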

[3] = Unbound fraction in human plasma by equilibrium dialysis; format: ADME, cell-free
Outline: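 Human plasma, compound added from DMSO stock; fraction unbound (fu%) by equilibrium dialysis.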

[4] = molecular target: T1, N-lysine methyltransferase SMYD2 (Homo sapiens, UniProt Q9NRG4); experiment: Inhibition of SMYD2 (unknown origin)
T1 sequence (Q9NRG4 whole entry): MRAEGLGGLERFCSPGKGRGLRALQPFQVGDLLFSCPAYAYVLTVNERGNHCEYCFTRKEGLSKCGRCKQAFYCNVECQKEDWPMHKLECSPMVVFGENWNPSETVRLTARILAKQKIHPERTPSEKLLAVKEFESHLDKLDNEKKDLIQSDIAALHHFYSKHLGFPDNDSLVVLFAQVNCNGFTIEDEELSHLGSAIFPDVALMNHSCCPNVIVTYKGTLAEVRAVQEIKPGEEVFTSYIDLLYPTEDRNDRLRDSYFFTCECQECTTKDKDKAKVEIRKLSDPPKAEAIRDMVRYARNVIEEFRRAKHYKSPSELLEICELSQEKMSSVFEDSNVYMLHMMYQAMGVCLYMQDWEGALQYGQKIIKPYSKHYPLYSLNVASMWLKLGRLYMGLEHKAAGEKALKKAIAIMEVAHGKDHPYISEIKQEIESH

[5] = molecular target: T1, N-lysine methyltransferase SMYD2; experiment: Inhibition of SMYD2 (unknown origin) expressed in human U2OS cells assessed as reduction in monomethylated p53 levels incubated for 24 hrs by immunofluorescence assay; format: cell-based
Outline: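 U2OS plated 8,000 cells/well, transfected (Fugene) with FLAG-tagged wild-type SMYD2 construct. Compound from DMSO in media (final DMSO 0.2%), 24 h. Cells PFA-fixed, stained with anti-FLAG (1:800), polyclonal anti-monomethyl p53 K370 peptide antibody (1:1000) and DAPI, then imaged. IC50 from fluorescent intensity per cell for methylation; DAPI count gave the cell-count IC50.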

[6] = Intrinsic clearance in human liver microsomes; conditions: read-out: CLH
[7] = molecular target: T1, N-lysine methyltransferase SMYD2; experiment: Ratio of IC50 for SMYD2 (unknown origin) to IC50 for inhibition of SMYD2 (unknown origin) expressed in human U2OS cells; format: cell-based
HCT-116 [8] = experiment: Antiproliferative activity against human HCT-116 cells contains wild-type p53 gene assessed as reduction in cell viability at 0.03 to 30 uM incubated for 72 hrs by Alamar blue based assay; format: functional; conditions: dose 0.03-30 µM
Outline: (§1)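 Matched p53 wild-type/deficient pairs (HCT116 p53+/+ and p53-/-; RKO-neo and RKO-E6a) seeded in triplicate, attached overnight. Media replaced with DMSO control or compound media, 0.03 to 30 µM, 72 h. Viability read as fluorescence after AlamarBlue incubation. Triplicate in two separate experiments; mean ±SEM.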

HCT-116 [9] = experiment: Antiproliferative activity against human HCT-116 cells deficient in p53 gene assessed as reduction in cell viability at 0.03 to 30 uM incubated for 72 hrs by Alamar blue based assay; format: functional; conditions: dose 0.03-30 µM; outline: as §1
RKO = experiment: Antiproliferative activity against human RKO cells assessed as reduction in cell viability at 0.03 to 30 uM incubated for 72 hrs by Alamar blue based assay; format: functional; conditions: dose 0.03-30 µM; outline: as §1
RKOE6 = experiment: Antiproliferative activity against human RKOE6 cells assessed as reduction in cell viability at 0.03 to 30 uM incubated for 72 hrs by Alamar blue based assay; format: functional; conditions: dose 0.03-30 µM; outline: as §1
[10] = Intrinsic clearance in human liver microsomes; format: ADME, Microsome; conditions: read-out: CLH
[11] = molecular target: T1, N-lysine methyltransferase SMYD2; experiment: Binding affinity to SMYD2 (unknown origin) by ITC assay
Outline: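 Microcal ITC at 23 °C in 25 mM Tris pH 8.5, 50 mM NaCl, 2% DMSO. Cell held ~15 µM SMYD2; syringe 200 µM compound. Eight 4 µL injections gave a final compound:protein molar ratio of ~1.4:1.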

Structure (SMILES)	solubility at 24 h [2]	fraction unbound [3]	IC50 [4]	EC50 [5]	also measured
O=C(NCCCN1CCCC1)c1cc(-c2ccccc2N2CCN(CCc3ccc(Cl)c(Cl)c3)CC2)nc2[nH]ncc12	174 µM (≈ 106 µg/mL)	< 0.01	0.065 µM	0.549 µM	logD [1]: > 3.5; microsomal CLint [6]: > 300 µL/min/mg
O=C(NCCCN1CCCC1)c1ccnc(-c2ccccc2N2CCN(CCc3ccc(Cl)cc3)CC2)c1	> 1000 µM	0.13	0.305 µM	1.62 µM	–
Cc1ccccc1-c1cc(C(=O)N2CCC(N3CCCCC3)CC2)c2cn[nH]c2n1	–	–	16.9 µM	–	–
Cc1ccccc1-c1cc(C(=O)NCCCN2CCCC2)c2c(C3CC3)n[nH]c2n1	–	–	13.3 µM	–	–
O=C(NCCCN1CCCC1)c1cncc(-c2ccccc2N2CCN(CCc3c[nH]c4ccccc34)CC2)c1	858 µM (≈ 461 µg/mL)	0.17	0.017 µM	1.02 µM	IC50 [5]: 2.43 µM; Ratio IC50 [7]: > 2; Activity (HCT-116 [8]): Active; Activity (HCT-116 [9]): Active; Activity (RKO): Active; Activity (RKOE6): Active
O=C(NCCCN1CCCC1)c1cncc(-c2ccccc2N2CCN(CCc3ccc(Cl)c(Cl)c3)CC2)c1	393 µM (≈ 223 µg/mL)	0.011	0.038 µM	0.45 µM	–
COc1cc(C(=O)NCCCN2CCCC2)cc(-c2ccccc2C)n1	–	–	9.9 µM	–	–
N#Cc1cc(C(=O)NCCCN2CCCC2)cc(-c2ccccc2N2CCN(CCc3c[nH]c4ccccc34)CC2)c1	396 µM (≈ 222 µg/mL)	0.038	0.028 µM	0.27 µM	microsomal CLint [10]: 21 µL/min/mg
COc1cc(C(=O)NCCCN2CCCC2)cc(-c2ccccc2C)c1	–	–	22.1 µM	–	–
CN(CCCN1CCCC1)C(=O)c1cc(-c2ccccc2Br)nc2[nH]ncc12	–	–	7.3 µM	–	–
COc1cccc(CCN2CCN(c3ccccc3-c3cccc(C(=O)NCCCN4CCCC4)c3)CC2)c1	815 µM (≈ 429 µg/mL)	0.1	0.273 µM	3.5 µM	microsomal CLint [10]: 36 µL/min/mg
O=C(NCCCN1CCCC1)c1cncc(-c2ccccc2OC2CN(CCc3ccc(Cl)c(Cl)c3)C2)c1	> 1000 µM	0.11	0.012 µM	> 24 µM	logD [1]: 2.4; microsomal CLint [6]: 33.5 µL/min/mg
Cc1ccccc1-c1cc(C(=O)NCCCN2CCCC2)c2cn[nH]c2n1	> 1000 µM	0.43	5.6 µM	–	Kd [11]: 1.73 µM; logD [1]: 1.19; microsomal CLint [6]: 92 µL/min/mg
Cc1ccccc1-c1cc(C(=O)NCCCN2CCCC2)c2c(C)n[nH]c2n1	–	–	8.9 µM	–	–
O=C(NCCCN1CCCC1)c1ccnc(-c2ccccc2N2CCN(CCc3ccc(Cl)c(Cl)c3)CC2)c1	790 µM (≈ 448 µg/mL)	0.014	0.12 µM	5.57 µM	–
Cc1ccccc1-c1cc(C#N)cc(C(=O)NCCCN2CCCC2)c1	–	–	7.3 µM	–	–
O=C(NCCCN1CCCC1)c1cccc(-c2ccccc2N2CCN(CCc3c[nH]c4ccccc34)CC2)c1	246 µM (≈ 132 µg/mL)	0.033	0.041 µM	3.46 µM	microsomal CLint [10]: 16 µL/min/mg
Cc1cccc(CCN2CCN(c3ccccc3-c3cc(C#N)cc(C(=O)NCCCN4CCCC4)c3)CC2)c1	588 µM (≈ 315 µg/mL)	0.023	0.031 µM	1.21 µM	microsomal CLint [10]: 43 µL/min/mg
Cc1cccc(CCN2CCN(c3ccccc3-c3cccc(C(=O)NCCCN4CCCC4)c3)CC2)c1	722 µM (≈ 369 µg/mL)	0.053	0.211 µM	4.14 µM	microsomal CLint [10]: 35 µL/min/mg
COc1cccc(CCN2CCN(c3ccccc3-c3cc(C(=O)NCCCN4CCCC4)ccn3)CC2)c1	> 1000 µM	0.41	0.44 µM	1.22 µM	–
Cc1ccccc1-c1cc(C(=O)NCCCN(C)C)c2cn[nH]c2n1	–	–	> 61 µM	–	–
O=C(NCCCN1CCCC1)c1cc(-c2ccccc2F)nc2[nH]ncc12	–	–	16.8 µM	–	–

Structure (SMILES)	solubility at 24 h [2]	fraction unbound [3]	IC50 [4]	EC50 [5]	also measured
O=C(NCCCN1CCCC1)c1cccc(-c2ccccc2N2CCN(CCc3ccc(Cl)cc3)CC2)c1	332 µM (≈ 176 µg/mL)	0.012	0.114 µM	3.12 µM	microsomal CLint [10]: 30 µL/min/mg
Cc1ccccc1-c1cc(C(=O)NCC(O)CN2CCCC2)c2cn[nH]c2n1 (configuration not stated)	–	–	12.1 µM	–	–
COc1cccc(CNC2CCN(c3ccccc3-c3cncc(C(=O)NCCCN4CCCC4)c3)CC2)c1	915 µM (≈ 483 µg/mL)	0.14	0.039 µM	5.76 µM	logD [1]: 1.9; microsomal CLint [6]: 28 µL/min/mg
Cc1ccccc1-c1cc(C(=O)NCCCN2CCC(N3CCCCC3)CC2)c2cn[nH]c2n1	–	–	19.6 µM	–	–
O=C(NCCCN1CCCC1)c1cccc(-c2ccccc2N2CCN(CCc3ccc(Cl)c(Cl)c3)CC2)c1	34 µM (≈ 19.2 µg/mL)	< 0.01	0.165 µM	3.23 µM	microsomal CLint [10]: 68 µL/min/mg
O=C(NCCCN1CCCC1)c1ccnc(-c2ccccc2N2CCN(CCc3c[nH]c4ccccc34)CC2)c1	923 µM (≈ 495 µg/mL)	0.34	0.062 µM	5.61 µM	–
NCC1(C(=O)Nc2ccc(Cl)cc2)CCN(c2ncnc3[nH]nc(C4CC4)c23)CC1	–	–	–	–	Activity [11]: Active
CCc1ccccc1-c1cc(C(=O)NCCCN2CCCC2)c2cn[nH]c2n1	–	–	8.4 µM	–	–
O=C(NCCCN1CCCC1)c1cccc(-c2ccccc2N2CCN(CCc3ccccc3)CC2)c1	851 µM (≈ 423 µg/mL)	0.08	0.339 µM	4.91 µM	microsomal CLint [10]: 30 µL/min/mg
Cc1ccccc1-c1cc(C(=O)NCCCN2CCCCC2)c2cn[nH]c2n1	–	–	13.5 µM	–	–
CCOc1cccc(C(=O)NC2CC3(CCNCC3)c3ccccc32)c1 (configuration not stated)	–	–	–	–	Activity [11]: Active
COc1cccc(CCN2CCN(c3ccccc3-c3cc(C#N)cc(C(=O)NCCCN4CCCC4)c3)CC2)c1	602 µM (≈ 332 µg/mL)	0.073	0.059 µM	2.69 µM	microsomal CLint [10]: 74 µL/min/mg
Cc1ccccc1-c1cc(C(=O)NCCCN2CCCC2)ccn1	–	–	8.8 µM	–	–
CNc1cc(C(=O)NCCCN2CCCC2)cc(-c2ccccc2C)n1	–	–	17.7 µM	–	–
Cc1ccccc1-c1cc(C(=O)NCCCN2CCOCC2)c2cn[nH]c2n1	–	–	41.3 µM	–	–
Cc1ccccc1-c1cc(C(=O)NCC(Cc2ccccc2)CN2CCCC2)c2cn[nH]c2n1 (configuration not stated)	–	–	3.6 µM	–	–
CNCCCNC(=O)c1cc(-c2ccccc2C)nc2[nH]ncc12	–	–	> 83 µM	–	–
COc1ccc(CCN2CCN(c3ccccc3-c3cc(C(=O)NCCCN4CCCC4)ccn3)CC2)cc1	> 1000 µM	0.34	1.05 µM	2.44 µM	–
Cc1ccccc1-c1cccc(C(=O)NCCCN2CCCC2)c1	–	–	17.4 µM	–	–
CCn1cncc1CN1CCc2[nH]c(=O)cc(-c3ccc(Cl)cc3)c2C1	–	–	–	–	Activity [11]: Active
O=C(NCCCN1CCCC1)c1cc(-c2ccccc2Cl)nc2[nH]ncc12	–	–	8 µM	–	–
COc1ccccc1-c1cc(C(=O)NCCCN2CCCC2)c2cn[nH]c2n1	–	–	14.5 µM	–	–
